# Active and inactive are the calls of the source. No cut-off for these calls is given here.
# Key:
# [1] = system: LNCaP; assay: Antitumor activity against human bicalutamide-resistant LNCAP cells xenografted in SCID mouse assessed as inhibition of tumor growth at 100 mg/kg, po qd for seven cycles of 5 days on, 2 days off; assay type: functional, organism-based; design: dose 100 mg/kg
# Procedure, shortened: (§1)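 LNCaP-BC2 cells (2 × 10^6) inoculated subcutaneously into castrated 6-week-old male SCID mice. Randomised at tumour size 90–400 mm3, n = 5 per group. Oral dosing once daily in 5% gum arabic at 10 mL/kg, seven cycles of 5 days on and 2 days off. Tumour size and plasma PSA measured after 17 days. PSA expressed as day 17 level relative to day 0 level.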
# [2] = system: Mus musculus; assay: Inhibition of prostate specific antigen production in human bicalutamide-resistant LNCAP cells xenografted SCID mouse at 10 mg/kg, po qd for seven cycles of 5 days on and 2 days off measured on day 17; assay type: functional, organism-based; design: dose 10 mg/kg; procedure, shortened: as §1
# [3] = Membrane permeability by PAMPA assay; assay type: ADME; conditions: read-out: permeability
# [4] = system: LNCaP; assay: Antitumor activity against human bicalutamide-resistant LNCAP cells xenografted in SCID mouse assessed as inhibition of tumor growth at 10 mg/kg, po qd for seven cycles of 5 days on, 2 days off; assay type: functional, organism-based; design: dose 10 mg/kg; procedure, shortened: as §1
# [5] = target: T1, Androgen receptor (Homo sapiens, UniProt P10275); assay: Antagonist activity at human AR expressed in human HeLa cells co-transfected with MMTV-Luc-Hyg after 48 hrs by transient-luciferase reporter gene assay; assay type: functional, cell-based
# T1 sequence (P10275 whole entry): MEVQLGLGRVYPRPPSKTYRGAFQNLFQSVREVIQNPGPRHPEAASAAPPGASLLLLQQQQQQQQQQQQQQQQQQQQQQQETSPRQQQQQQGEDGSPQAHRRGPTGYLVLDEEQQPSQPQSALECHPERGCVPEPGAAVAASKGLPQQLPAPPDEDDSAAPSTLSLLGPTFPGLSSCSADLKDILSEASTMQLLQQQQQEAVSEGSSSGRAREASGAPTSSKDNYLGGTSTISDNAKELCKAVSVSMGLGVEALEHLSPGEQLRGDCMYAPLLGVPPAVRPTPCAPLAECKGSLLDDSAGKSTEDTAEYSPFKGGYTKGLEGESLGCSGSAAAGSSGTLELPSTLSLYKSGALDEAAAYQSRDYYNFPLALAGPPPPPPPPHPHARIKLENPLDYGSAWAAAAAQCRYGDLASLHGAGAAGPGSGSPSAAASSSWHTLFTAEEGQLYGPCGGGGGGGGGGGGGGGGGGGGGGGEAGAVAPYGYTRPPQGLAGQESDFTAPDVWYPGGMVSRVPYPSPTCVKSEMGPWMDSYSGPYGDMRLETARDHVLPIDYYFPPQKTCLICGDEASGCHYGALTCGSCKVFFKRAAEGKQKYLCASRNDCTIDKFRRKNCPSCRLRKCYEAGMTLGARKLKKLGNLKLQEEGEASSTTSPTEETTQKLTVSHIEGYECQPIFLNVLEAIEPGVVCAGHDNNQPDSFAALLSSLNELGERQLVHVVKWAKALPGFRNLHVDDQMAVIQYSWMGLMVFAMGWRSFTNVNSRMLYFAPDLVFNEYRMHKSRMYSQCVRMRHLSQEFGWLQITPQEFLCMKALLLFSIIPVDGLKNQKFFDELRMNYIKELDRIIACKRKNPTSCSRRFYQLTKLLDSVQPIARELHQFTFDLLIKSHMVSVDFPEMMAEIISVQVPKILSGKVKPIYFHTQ
# [6] = target: hERG (KCNH2) (Homo sapiens, UniProt Q12809); assay: Inhibition of human ERG at 10 uM by whole cell patch-clamp technique
# Procedure, shortened: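 hERG current recorded by whole-cell patch clamp; one experiment run in duplicate.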
# [7] = system: Canis familiaris; assay: Cardiotoxicity in anesthetized dog assessed as QT prolongation by electrocardiographic analysis; assay type: toxicity, organism-based, Canis lupus familiaris; conditions: in vivo
# [8] = species: Mus musculus; assay: Antiandrogenic activity in castrated mouse assessed as reduction in wet weight gain of seminal vesicle; assay type: functional
# Procedure, shortened: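 Castrated mice, n = 4 or 5 per group; antiandrogenic activity read as change in seminal vesicle wet weight.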
# [9] = system: Mus musculus; assay: Inhibition of prostate specific antigen production in human bicalutamide-resistant LNCAP cells xenografted SCID mouse at 100 mg/kg, po qd for seven cycles of 5 days on and 2 days off measured on day 17; assay type: functional, organism-based; design: dose 100 mg/kg; procedure, shortened: as §1
# [10] = target: T2, Androgen receptor (Homo sapiens) (UniProt P10275); conditions: HeLa
# T2 sequence (whole entry): T1 sequence (P10275 whole entry)
# [11] = Metabolic stability in human liver microsomes assessed as compound remaining after 15 mins by LC-MS/MS analysis; assay type: ADME, Microsome; conditions: read-out: Stability
# Procedure, shortened: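 Human liver microsomes in phosphate buffer (pH 7.4) with NADPH added. Percent of parent compound remaining measured after 15 min.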
# [12] = Metabolic stability in rat liver microsomes assessed as compound remaining after 30 mins by LC-MS/MS analysis; assay type: ADME, Microsome; conditions: read-out: Stability
# [13] = Metabolic stability in monkey liver microsomes assessed as compound remaining after 30 mins by LC-MS/MS analysis; assay type: ADME, Macaca mulatta, Microsome; conditions: rhesus monkey, read-out: Stability
# [14] = Metabolic stability in mouse liver microsomes assessed as compound remaining after 30 mins by LC-MS/MS analysis; assay type: ADME, Microsome; conditions: read-out: Stability
# [15] = Metabolic stability in human liver microsomes assessed as compound remaining after 30 mins by LC-MS/MS analysis; assay type: ADME, Microsome; conditions: read-out: Stability
# [16] = Metabolic stability in dog liver microsomes assessed as compound remaining after 30 mins by LC-MS/MS analysis; assay type: ADME, Canis lupus familiaris, Microsome; conditions: read-out: Stability
# Chain of hERG (KCNH2) (Q12809 whole entry): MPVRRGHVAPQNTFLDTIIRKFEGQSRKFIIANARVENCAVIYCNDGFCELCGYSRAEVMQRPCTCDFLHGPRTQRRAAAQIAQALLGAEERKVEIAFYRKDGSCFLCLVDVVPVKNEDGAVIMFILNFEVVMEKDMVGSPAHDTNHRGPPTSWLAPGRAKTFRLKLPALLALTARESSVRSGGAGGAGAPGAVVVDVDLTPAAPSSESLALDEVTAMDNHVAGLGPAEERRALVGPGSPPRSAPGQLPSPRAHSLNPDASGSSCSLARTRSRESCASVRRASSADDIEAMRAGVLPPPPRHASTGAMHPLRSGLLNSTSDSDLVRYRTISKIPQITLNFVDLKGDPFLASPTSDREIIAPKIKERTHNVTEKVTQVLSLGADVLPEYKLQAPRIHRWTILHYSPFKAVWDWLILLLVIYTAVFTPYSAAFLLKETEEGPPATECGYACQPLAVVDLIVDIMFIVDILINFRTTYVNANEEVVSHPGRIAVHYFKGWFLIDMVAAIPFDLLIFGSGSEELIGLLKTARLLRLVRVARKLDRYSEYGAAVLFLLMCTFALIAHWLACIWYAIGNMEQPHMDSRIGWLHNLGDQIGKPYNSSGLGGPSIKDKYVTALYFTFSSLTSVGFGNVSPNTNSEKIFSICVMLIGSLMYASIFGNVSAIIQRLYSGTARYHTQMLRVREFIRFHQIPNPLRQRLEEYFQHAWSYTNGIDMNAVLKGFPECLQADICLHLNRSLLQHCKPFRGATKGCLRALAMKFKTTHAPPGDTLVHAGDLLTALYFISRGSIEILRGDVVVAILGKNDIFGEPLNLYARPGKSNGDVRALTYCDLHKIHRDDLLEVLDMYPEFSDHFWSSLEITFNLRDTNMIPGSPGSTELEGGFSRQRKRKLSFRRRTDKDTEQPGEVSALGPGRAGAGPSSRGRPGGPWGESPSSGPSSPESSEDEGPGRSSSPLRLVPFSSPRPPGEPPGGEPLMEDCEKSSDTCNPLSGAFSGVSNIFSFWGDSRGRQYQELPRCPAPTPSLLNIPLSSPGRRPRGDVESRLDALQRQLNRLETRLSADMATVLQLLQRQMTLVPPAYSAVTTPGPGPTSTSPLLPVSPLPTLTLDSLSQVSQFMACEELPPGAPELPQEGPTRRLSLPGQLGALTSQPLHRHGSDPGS
SMILES,inhibition [1],inhibition [2],Papp [3] [×10⁻⁶ cm/s],inhibition [4],IC50 [5] [nM],inhibition at 10 µM [6] [%],Activity [7],"ED50 ([8]; Mus musculus, read-out: ED50) [mg/kg]",inhibition [9],EC5 [10] [µM],remaining at 0.25 h [11] [%],ED50 [8] [mg/kg],remaining at 0.5 h [12] [%],remaining at 0.5 h [13] [%],remaining at 0.5 h [14] [%],remaining at 0.5 h [15] [%],remaining at 0.5 h [16] [%]
CC1(C)C(=O)N(c2ccc(C#N)c(C(F)(F)F)c2)C(=S)N1c1cccc(S(N)(=O)=O)n1,Active,Active,14,Active,700,10,Non-toxic,7,Active,> 10,94,,,,,,
CC(O)(CS(=O)(=O)c1ccc(F)cc1)C(=O)Nc1ccc(C#N)c(C(F)(F)F)c1 (configuration not stated) [BICALUTAMIDE],inactive,inactive,,inactive,,7.4,,,inactive,,99,3,,,,,
CC1(C)C(=O)N(c2ccc(C#N)c(C(F)(F)F)c2)C(=S)N1c1cncc(S(N)(=O)=O)c1,,,14,,1000,33,,6,,> 10,95,,,,,,
CC1(C)C(=O)N(c2ccc(C#N)c(Cl)c2)C(=S)N1c1cccc(S(N)(=O)=O)n1,,,1.3,,600,26,,6,,> 10,100,,,,,,
CC1(C)C(=O)N(c2ccc(C#N)c(Cl)c2)C(=S)N1c1cccc(S(N)(=O)=O)c1,,,1.6,,,58,,84,,> 10,100,,,,,,
CC1(C)NC(=S)N(c2ccc(C#N)c(Cl)c2)C1=O,,,,,,,,,,0.0002,,,0.075,0.027,0.038,0.022,< 0.001
CC1(C)NC(=S)N(c2ccc(C#N)c(C(F)(F)F)c2)C1=O,,,,,,,,,,0.001,,,< 0.001,< 0.001,< 0.001,< 0.001,< 0.001
CC1(C)C(=O)N(c2ccc(C#N)c(Cl)c2)C(=S)N1c1cncc(S(N)(=O)=O)c1,,,13,,2000,52,,,,> 10,95,,,,,,
CC1(C)C(=O)N(c2ccc(C#N)c(Cl)c2)C(=S)N1CCCS(N)(=O)=O,,,25,,,17,,10,,> 10,100,,,,,,
CC1(C)C(=O)N(c2ccc(C#N)c(C(F)(F)F)c2)C(=S)N1c1cccc(S(N)(=O)=O)c1,,,8.1,,300,41,,63,,> 10,100,,,,,,
CC1(C)C(=O)N(c2ccc(C#N)c(C(F)(F)F)c2)C(=S)N1c1ccccc1,,,0.69,,200,,,,,3,80,,,,,,
CC1(C)C(=O)N(c2ccc(C#N)c(C(F)(F)F)c2)C(=S)N1c1ccnc(S(N)(=O)=O)c1,,,12,,1000,0,,,,> 10,97,,,,,,
